RGS4 pot = potentiators or activators of RGS4 | 0.92% of 310,000 active | HEK293 M3R/inducible RGS4, carbachol calcium flux Fluo4; active compounds read low | AID 463111 | B-score at 10 µM;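 active = B-score of the integrated calcium signal more than 4 SD below the library mean, with starting fluorescence not abnormally high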;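 note: negative B-score means reduced calcium response which marks RGS4 activation or potentiation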
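Test system: HEK293 cells with stable M3R and inducible RGS4; also added: carbachol at ECmax as muscarinic agonist stimulus; schedule: dye loading 30 min 37 °C, buffer rest 30 min RT; technique: kinetic calcium fluorescence imaging with Fluo4-AM dye, 2 µM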
RGS4 block = inhibitors of human RGS4 | AID 463165 | B-score at 10 µM | 0.45% of 310,000 active | HEK293 M3R/RGS4 inducible, Fluo-4 calcium flux; active compounds read high; triggered by carbachol at its EC20 | P49798;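 active = B-score, a plate-corrected calcium signal, over three deviations above library mean, with baseline fluorescence within five deviations of library mean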;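 note: RGS4 expression induced by doxycycline in cells with stable M3 receptor; B-score is computed from the integrated fluorescence ratio over baseline after carbachol; higher B-score means a larger calcium signal and so more RGS4 inhibition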
MrgX1 ag = agonists of human MrgX1 receptor | MrgX1-HEK293 cells, Fluo-4 calcium fluorescence, agonist mode; active compounds read high | AID 588627 | Q96LB2 | 0.44% of 310,000 active | B-score at 10 µM;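 active = calcium response B-score plate-corrected fluorescence ratio at least 3 library SD, with starting fluorescence B-score inside 5 SD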
Target sequence (Q96LB2 whole entry, looked up): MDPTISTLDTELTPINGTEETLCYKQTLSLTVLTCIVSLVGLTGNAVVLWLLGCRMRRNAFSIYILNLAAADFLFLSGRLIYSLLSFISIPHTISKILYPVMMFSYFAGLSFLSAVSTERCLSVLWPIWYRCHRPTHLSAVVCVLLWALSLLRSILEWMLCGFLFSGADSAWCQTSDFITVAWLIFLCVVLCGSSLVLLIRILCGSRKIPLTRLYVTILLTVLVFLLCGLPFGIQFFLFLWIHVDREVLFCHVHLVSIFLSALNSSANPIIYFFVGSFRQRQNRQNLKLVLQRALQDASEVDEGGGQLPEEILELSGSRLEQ
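Material – MrgX1-expressing HEK293 cells · Input – 15,000 cells seeded per well · Dosing – compound as first of three additions · Times – overnight seeding, then 1 h dark dye loading · Measured by – kinetic Fluo-4 NW fluorescence of intracellular calcium · Read-out – B-scored fluorescence response ratio · Benchmarks – positive and negative control wells on each plate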
PHOSPHO1 inh = inhibitors of human PHOSPHO1 phosphatase. recombinant PHOSPHO1, absorbance phosphatase assay. inhibition, % at 13.3 µM. 1.1% of 290,000 active; in the data active = inhibition above about 60%
Target sequence (Q8TCT1 whole entry, looked up): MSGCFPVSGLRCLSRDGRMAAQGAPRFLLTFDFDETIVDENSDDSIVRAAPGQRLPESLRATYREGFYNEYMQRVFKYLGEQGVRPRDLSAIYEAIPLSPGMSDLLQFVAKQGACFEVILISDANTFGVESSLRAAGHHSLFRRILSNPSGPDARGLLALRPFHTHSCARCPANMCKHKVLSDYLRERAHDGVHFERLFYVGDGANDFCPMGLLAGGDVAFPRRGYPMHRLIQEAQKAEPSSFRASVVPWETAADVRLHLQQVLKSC
MrgX1 antagonist = blocks BAM8-22 activation of human MrgX1 receptor. Q96LB2. MRGX1-HEK293 calcium flux, Fluo-4, BAM8-22 antagonism; active compounds read low. B-score at 10 µM. 1.3% of 310,000 active. AID 588676;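 active = calcium-response B-score plate-corrected more than 3 library SD below zero, starting fluorescence within 5 deviations, no agonist response on first addition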;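 note: peak minus trough fluorescence over baseline after final BAM8-22 challenge near maximal dose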
MrgX1 PAM = human MrgX1 positive allosteric modulation, primary screen; Q96LB2; MrgX1-HEK293, Fluo-4 calcium flux, FDSS; active compounds read high; B-score at 10 µM; 0.63% of 310,000 active; AID 588675;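 active = plate-corrected calcium response at least 3 library SD above typical, normal starting fluorescence, not activating the receptor alone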;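 note: compound read alongside a low EC10 to EC30 dose of BAM8-22 agonist; peak minus trough fluorescence over baseline measured at the second addition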
MrgX1 ant reconf = human MrgX1 receptor antagonism, re-confirmation screen. shares compounds with MrgX1 antagonist. MrgX1-HEK293, BAM8-22 calcium flux, Fluo-4; active compounds read low. remaining BAM8-22 calcium response % of control (active compounds read low), % at 10 µM. 19% of 2,300 active. AID 602420;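 active = remaining agonist calcium response no higher than 100% minus 3 SD of agonist-only control wells, with starting fluorescence near control levels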;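 note: agonist BAM8-22 given at a near maximal EC90 to ECmax level; peak minus minimum fluorescence divided by baseline after agonist addition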
HEK293 Ca flux = counter-screen for MrgX1 antagonists: effect in parental HEK293 cells. shares compounds with MrgX1 antagonist. Fluo-4 calcium fluorescence, FDSS. fluorescence ratio F(max-min)/F0 at 10 µM. 2% of 4,000 active;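 active = duplicate-averaged calcium fluorescence ratio at least three times the standard deviation of buffer wells, a nonspecific response in parental cells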
HEK293 Ca counter = activity in parental HEK293 cells without MrgX1. shares compounds with MrgX1 antagonist. parental HEK293 calcium flux, Fluo-4 fluorescence ratio; active compounds read high. fluorescence ratio F(max-min)/F0 at 10 µM. 0.4% of 4,000 active. AID 624114;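 active = calcium fluorescence ratio, averaged over duplicates, at least 3 SD of the buffer-well ratio, meaning a nonspecific response in receptor-free cells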;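 note: untransfected parental HEK293 lacking MrgX1 used as counterscreen for MrgX1 allosteric activators; fluorescence change taken during the second addition on a kinetic imager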
HEK293 Ca cntr2 = MrgX1 activator counter-screen hit in parental HEK293 cells; Fluo-4 calcium fluorescence (FDSS); active compounds read high; 8.7% of 4,000 active; fluorescence ratio F(max-min)/F0 at 10 µM; shares compounds with MrgX1 antagonist; AID 624115;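 active = calcium fluorescence ratio at least three times the spread of buffer wells, meaning a non-specific response in parental cells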
* hit, by the source's call; i = inactive; x = no result shown. Rows were chosen to be rich in hits. Some 4.5% of all compounds tested hit in one or more screens of this group.

SMILES	RGS4 pot	RGS4 block	MrgX1 ag	PHOSPHO1 inh	MrgX1 antagonist	MrgX1 PAM	MrgX1 ant reconf	HEK293 Ca flux	HEK293 Ca counter	HEK293 Ca cntr2
CS(=O)(=O)N(Cc1ccc(Cl)cc1)c1ccc(C(=O)NCCC2=CCCCC2)cc1	i	i	i	7.1	-5.44*	i	i	i	i	i
CCC(C)n1nnc2c(=O)oc3ccccc3c21 (stereo not drawn)	i	i	i	13.4	-6.47*	i	i	i	i	i
Cc1ccc(/C=N/NC(=O)c2cccnc2)s1	i	i	i	-7.6	i	i	x	x	x	x
COc1ccc(C(=O)c2cn[nH]c2-c2cc(C)ccc2O)cc1	i	i	i	24.1	-4.51*	i	i	i	i	i
O=C(Nc1ccc(S(=O)(=O)Nc2ncccn2)cc1)c1ccc2ncsc2c1	i	i	i	28.5	-5.04*	i	72.6%*	i	i	i
CN1CCCN(C(=O)CSc2ccccc2)CC1	i	i	i	x	i	i	x	x	x	x
CC1C[C@@]2(NC(=O)NC2=O)C(C)CN1C (stereo partly drawn)	i	i	i	15.9	-5.5*	i	i	i	i	i
COC(=O)N/N=C/c1cc(Br)ccc1O	i	i	i	18.3	i	i	x	x	x	x
COc1ccccc1C(=O)Nc1ccc2c(c1)nc1n2CCN(C2CCCCC2)C1	i	i	i	6.2	i	i	x	x	x	x
CN(C)c1ccc(NC(=O)c2ccc(Cn3cc([N+](=O)[O-])cn3)cc2)cc1	i	i	i	19.2	i	i	x	x	x	x
O=C(Nc1ccncc1)Nc1ccncc1	i	i	i	18.0	i	i	x	x	x	x
CC1CCC(C(C)C)C(OC(=O)CSc2nnc(N)s2)C1 (stereo not drawn)	i	i	i	-16.5	i	i	x	x	x	x
CC(C)[C@@H]1NC(=O)c2cc([N+](=O)[O-])cc(F)c2NCCC[C@@H](C(N)=O)NC(=O)[C@H](CO)NC1=O	x	x	x	-13.6	x	x	x	x	x	x
O=C(CSc1nnc(NC(=O)C2CC(=O)N(c3ccc(F)cc3)C2)s1)NC1CCCC1 (stereo not drawn)	i	i	i	-2.0	-4.88*	i	i	i	i	i
COCCN1C(=O)C(=O)/C(=C(/O)c2ccc(S(=O)(=O)N3CCOCC3)cc2)C1c1cccc([N+](=O)[O-])c1 (stereo not drawn)	i	i	i	23.9	i	i	x	x	x	x
O=C(Nc1ccc(C(=O)N2CCOCC2)cc1)c1cccs1	i	i	i	32.9	-6.99*	i	75.3%*	i	i	i
CCn1ncc([N+](=O)[O-])c1C(=O)Nc1c(C)nn(Cc2ccc(F)cc2)c1C	i	i	i	39.7	i	i	x	x	x	x
COc1ccccc1NS(=O)(=O)c1cc(NC(=O)c2ccc(Cl)nc2)ccc1Cl	i	i	i	4.9	-14*	i	54.2%*	i	i	i
Cc1csc(SC(C)c2nc3scc(-c4ccccc4)c3c(=O)[nH]2)n1 (stereo not drawn)	i	i	i	29.7	i	i	x	x	x	x
NC(=O)c1ccccc1NC(=O)CCN1C(=O)c2ccccc2C1=O	i	i	i	-2.9	-6.9*	i	85.2%*	i	i	i
Cc1cc(Nc2ccccc2)nc(-c2ccccc2O)n1	i	i	i	-12.9	i	i	x	x	x	x
COc1ccc(NC(=O)c2cccnc2N2CCCC2)cc1	i	i	i	-6.8	-8.59*	i	i	i	i	46.6*
Nc1ccc(S(=O)(=O)N2CCC(Cc3ccccc3)CC2)cc1	i	i	i	22.7	i	i	x	x	x	x
COc1cc(/C=C2\C(=O)NN(c3ccccc3)C2=O)ccc1OCC(N)=O	i	i	i	15.9	i	i	x	x	x	x
COc1ccc(CCNC(=O)CN(Cc2ccc(Cl)cc2)S(C)(=O)=O)cc1OC	i	i	i	19.0	i	i	x	x	x	x
SMILES	RGS4 pot	RGS4 block	MrgX1 ag	PHOSPHO1 inh	MrgX1 antagonist	MrgX1 PAM	MrgX1 ant reconf	HEK293 Ca flux	HEK293 Ca counter	HEK293 Ca cntr2
CCNC(=O)C(=O)Nc1cc2c3c(c1)CCN3C(=O)CC2	i	i	i	43.5	i	i	x	x	x	x
COc1ccc(N=Cc2c(O)n(-c3cccc(C)n3)c(=O)c3ccccc23)c(OC)c1	i	i	i	32.2	i	i	x	x	x	x
Cc1ccc(S(=O)(=O)N2CCCCC2)cc1C(=O)NCc1ccccn1	i	i	i	32.0	i	i	x	x	x	x
S=c1nc(-c2ccccc2Br)[nH][nH]1	i	i	i	6.7	-6.1*	i	i	i	i	i
Oc1c(Cl)cc(Cl)cc1/C=C/c1ccc2cccc(O)c2n1	i	i	i	-46.3	-7.73*	i	i	i	i	i
Cc1ccc(NS(=O)(=O)c2ccc(OCC(N)=O)cc2)cc1	i	i	i	-8.4	-9.4*	i	i	i	i	i
Cc1oc(-c2ccccc2)nc1C(=O)Nc1nccs1	i	i	i	1.4	-5.69*	i	i	i	i	i
CCN1CCN(S(=O)(=O)c2ccc(OC)c(NC(=O)c3ccccc3)c2)CC1	i	i	i	x	i	i	x	x	x	x
CCOC(=O)CN1C(=O)CN(c2ccc(C)cc2)C1=O	i	i	i	-3.9	-4.97*	i	i	i	i	i
COC(=O)c1[nH]c2ccc(C)cc2c1NS(=O)(=O)c1ccc(F)c(C)c1	i	i	i	37.9	-6.81*	i	i	i	i	i
CC(C)c1ccc(NC(=O)CSc2nc3ccccc3nc2N2CCCC2)cc1	i	i	i	15.1	i	i	x	x	x	x
CSc1ccc(S(=O)(=O)N2CCC(C(=O)Nc3cccnc3)CC2)cc1	i	i	i	31.9	i	i	x	x	x	x
Cc1nc2n(n1)C(c1ccccc1)C1=C(CC(c3ccco3)CC1=O)N2 (stereo not drawn)	i	i	i	0.1	-7.91*	i	i	i	i	i
